Test results: article PMC3141282 (Hypertension, 2011)

Tests used:
[1] = tested on: endothelial progenitor cells; details: cells from sham or infarcted rodents; cited from earlier work
[2] = tested on: megalin; details: scavenger receptor megalin; cited from earlier work
[3] = tested on: rabbit aortic smooth muscle cells; details: cited from earlier work
[4] = tested on: HEK 293T cells transfected with the empty vector; test: [125I]Ang-; format: binding, Human
[5] = tested on: HEK 293T cells transfected with the empty vector (mock); test: [3H]arachidonic acid; format: cell-based, Human; details: Ang-(1-7) during 15 min, 37 °C
Method in brief: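 They were washed with DMEM containing 2% BSA, then exposed to test peptide at 37 °C for the stated times. Supernatant radioactivity was counted, and total cellular radioactivity came from cells solubilized in 1 mol/L NaOH. Fractional release (% of total) was expressed as percent of unstimulated control (100%), mean ± SEM.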

[6] = tested on: rat renal cortex; details: cited from earlier work

For Angiotensin-(1-7) [Ang-(1-7)], the “Ang-(1-7)-induced proliferation of endothelial progenitor cells, responsiveness” value [1] is listed as “attenuation in responsiveness”, the “binding and internalization by megalin” value [2] is listed as “binds and internalizes Ang-(1-7)” and the “Ang-(1-7) response in releasing AA from tissue lipids and stimulating 6-keto-prostaglandin F1α production” value [3] is listed as “decrease in Ang-(1-7) response”. For the same substance, the “Ang-(1-7) binding” value ([4]; 0.5 nmol/L [125I]Ang-(1-7), 4°C, 60 min) was “undetectable”, the total binding ([4]; 0.5 nmol/L [125I]Ang-(1-7), 4°C, 60 min, mean ± SEM) was 480±68 cpm and the nonspecific binding ([4]; in the presence of 10 μmol/L unlabeled Ang-(1-7), mean ± SEM) was 395±87 cpm. For the same substance, the “[3H]AA release, mock cells” value [5] was “no changes in [^3H]AA release” and the “Ang-(1-7) response, phosphatidylcholine biosynthesis” value [6] was “decrease in Ang-(1-7) response”.
